Assay results reported in publication PMC11299136 (ACS Applied Materials & Interfaces, 2024).

B1: bovine trypsin (protein, UniProt P00760 24-246, looked up)
Serine protease 1: IVGGYTCGANTVPYQVSLNSGYHFCGGSLINSQWVVSAAHCYKSGIQVRLGEDNINVVEGNEQFISASKSIVHPSYNSNTLNNDIMLIKLKSAASLNSRVASISLPTSCASAGTQCLISGWGNTKSSGTSYPDVLKCLKAPILSDSSCKSAYPGQITSNMFCAGYLEGGKDSCQGDSGGPVVCSGKLQGIVSWGSGCAQKNKPGVYTKVCNYVSWIKQTIASN

Key:
[1] = tested on: HepG2 cells; experiment: Cellular toxicity, MTT assay; type: cell-based, human; details: 2–128 μL fluorous solvent added to culture medium, 48 h
In short: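 HepG2 cells seeded at 2000 cells/well and allowed to adhere overnight. Dispersant at 10 nM–1 mM in culture medium, or 2–128 μL fluorous solvent added to the medium, for 48 h. Serum-free medium served as the negative control and 20% DMSO in serum-free medium as the positive control. Then 0.5 mg/mL MTT in serum-free medium for 2 h, formazan dissolved in DMSO, A540 read. Viability was normalized between the two controls.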

[2] = tested on: bacteria; experiment: Control bacterial viability; type: cell-based; details: component alone: PFOc mixed with bacterial media, or PD-7 added to PBS
[3] = Temperature-dependent circular dichroism; type: physicochemical
In short: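 Proteins were either diluted in PBS or dispersed in PFOc with 1 mM dispersant. The aqueous samples were heated between 40 and 90 °C, with a CD spectrum taken at each temperature. The PFOc dispersions were heat-treated at 40, 55, 70 and 85 °C for 15 min each, then mixed with PBS to elute the protein before CD. Each condition was run in triplicate, and representative spectra were reported.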

[4] = dispersed in PFOc using PD-7, heated up to 85 °C

Molecule	toxicity toward human liver cells [1]	MIC / bacterial viability [2]	change in secondary structure on heating (CD) [3, 4]	change in secondary structure on heating (CD) ([3]; saline (PBS) control formulation, 40–85 °C)
FC(F)(F)C(F)(F)C(F)(F)C(F)(F)C(F)(F)C(F)(F)C(F)(F)C(F)(F)F [PFOc, perfluorooctane]	biocompatible	no MIC could be calculated	–	–
bovine serum albumin [BSA]	–	–	minimal changes in secondary structure	–
rabbit serum immunoglobulin [IgG]	–	–	minimal changes in secondary structure	–
β-galactosidase	–	–	minimal changes in secondary structure	–
B1	–	–	minimal changes in secondary structure	minimal change in structure
